This passage reports inhibition in vivo and Activity results from ChEMBL document CHEMBL1149793, “1,8-Naphthyridines VI. Synthesis and anti-inflammatory activity of 5-(alkylamino)-N,N-diethyl[1,2,4]triazolo[4,3-a][1,8]naphthyridine-6-carboxamides with a new substitution pattern on the triazole ring” (2008).

Common to all, as to format: functional
The subject of assay [1] is Rattus norvegicus. In words: Antiinflammatory activity against carrageenan-induced edema in Sprague-Dawley rat at 25 mg/kg, po. The procedure, abridged: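 Oral gavage dosing as a homogenized suspension in 0.5% carboxymethylcellulose (1 mL/100 g); controls got vehicle; indomethacin 6 mg/kg p.o. positive control. After 60 min, 0.1 mL 1% carrageenan in saline injected into the right hind plantar surface. Paw volume read by water displacement to the lateral malleolus at injection and 2 h later; the difference is edema. % inhibition vs controls; Student's t-test.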
A general note: Carrageenan injected into the paw causes an acute inflammation.

A further assay has as its system Mus musculus. Kind of assay: Analgesic activity against acetic acid-induced writhing in mouse at 3.12 mg/kg. Background: Writhing tests count abdominal constrictions after an irritant is injected.
In assay [2] the test system is Rattus norvegicus. Kind of assay: Antiinflammatory activity against carrageenan-induced edema in Sprague-Dawley rat at 100 mg/kg, po. Summed up:
(§1)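 Rats were dosed orally by gastric intubation with a homogenized suspension in 0.5% carboxymethylcellulose (1 mL/100 g); controls received vehicle alone. After 60 min, 0.1 mL of 1% carrageenan in saline was injected into the plantar surface of the right hind paw. Paw volume was measured by water displacement at injection and 2 h later. Edema was taken as the difference, with % inhibition versus controls (mean ± SD, Student's t-test).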

Assay [3] has as its system Rattus norvegicus. Kind of assay: Antiinflammatory activity against carrageenan-induced edema in Sprague-Dawley rat at 200 mg/kg, po. Summed up:
as §1

For assay [4], the system named is Rattus norvegicus. In words: Antiinflammatory activity against carrageenan-induced edema in Sprague-Dawley rat at 50 mg/kg, po. Summed up: as §1
The subject of assay [5] is Rattus norvegicus. In words: Antiinflammatory activity against carrageenan-induced edema in Sprague-Dawley rat at 6 mg/kg, po. The procedure, abridged: as §1

SMILES strings stand for the structures.

One may read the inhibition in vivo as the change of the read-out against control, counted positive when it falls. Low readings indicate little suppression, high ones strong suppression.

Compound `CCN(CC)C(=O)c1c(NCC(C)C)c2cccnc2n2c(C(C)C)nnc12` yielded an inhibition in vivo at 25 mg/kg with Rattus norvegicus [1] of 61%. As for `CCN(CC)C(=O)c1c(N2CCN(C)CC2)c2cccnc2n2c(C(C)C)nnc12`, the Activity with Mus musculus came out at 85%. Turning to `CCc1nnc2c(C(=O)N(CC)CC)c(N(CC)C(=O)c3cccnc3)c3cccnc3n12`, in the assay with Rattus norvegicus [2], the inhibition in vivo at 100 mg/kg stood at 31%. The compound also came in with an inhibition in vivo at 200 mg/kg with Rattus norvegicus [3] of 51%. In the case of `CCN(CC)C(=O)c1c(N(CC(C)C)C(C)=O)c2cccnc2n2c(C(C)C)nnc12`, 200 mg/kg produced 5% inhibition in vivo with Rattus norvegicus [3]. `CCOC(=O)Cc1nnc2c(C(=O)N(CC)CC)c(NCC(C)C)c3cccnc3n12` registered an inhibition in vivo at 100 mg/kg in the assay with Rattus norvegicus [2] of 35%. Moreover, in the assay on Rattus norvegicus [4], the inhibition in vivo at 50 mg/kg was found to be 21%. The inhibition in vivo at 200 mg/kg with Rattus norvegicus [3] was found to be 65%. For `CCN(CC)C(=O)c1c(NCC(C)C)c2cccnc2n2c(C(=O)N(CC)CC)nnc12`, in the assay with Rattus norvegicus [2], the inhibition in vivo at 100 mg/kg is 30%. The compound further registered an inhibition in vivo at 200 mg/kg in the assay on Rattus norvegicus [3] of 60%. In the assay with Rattus norvegicus [3], `CCCN(CCC)C(=O)c1nnc2c(C(=O)N(CC)CC)c(NCC(C)C)c3cccnc3n12` displayed an inhibition in vivo at 200 mg/kg of 35%. As for `CCCCNc1c(C(=O)N(CC)CC)c2nnc(CC(=O)NCC(C)C)n2c2ncccc12`, in the assay with Rattus norvegicus [3], testing at 200 mg/kg gave an inhibition in vivo of 0%.

In the assay with Rattus norvegicus [3], `CCN(CC)C(=O)c1c(NCC(C)C)c2cccnc2n2c(CC(=O)Nc3nccs3)nnc12` showed an inhibition in vivo at 200 mg/kg of 18%. `CCOC(=O)C(C)c1nnc2c(C(=O)N(CC)CC)c(NCC(C)C)c3cccnc3n12` (stereo not given) registered an inhibition in vivo at 200 mg/kg in the assay with Rattus norvegicus [3] of 12%. `CCN(CC)C(=O)c1c(NCC(C)C)c2cccnc2n2c(CC(=O)NCC(C)C)nnc12` yielded an inhibition in vivo at 200 mg/kg in the assay on Rattus norvegicus [3] of 18%. `CCOC(=O)c1nnc2c(C(=O)N(CC)CC)c(NCC(C)C)c3cccnc3n12` gave an inhibition in vivo at 200 mg/kg with Rattus norvegicus [3] of 20%. Take `CCNc1c(C(=O)N(CC)CC)c2nnc(C(C)C)n2c2ncccc12`: the inhibition in vivo at 25 mg/kg in the assay with Rattus norvegicus [1] is 61%.

For the compound `CCN(CC)C(=O)c1c(Cl)c2cccnc2n2c(C(=O)N(C(C)C)C(C)C)nnc12`, the inhibition in vivo at 200 mg/kg in the assay on Rattus norvegicus [3] came to 30%.

In the assay with Rattus norvegicus [3], `CCNc1c(C(=O)N(CC)CC)c2nnc(CC(=O)OCC)n2c2ncccc12` showed an inhibition in vivo at 200 mg/kg of 0%. For `COc1ccc2c(c1)c(CC(=O)O)c(C)n2C(=O)c1ccc(Cl)cc1` [INDOMETHACIN], in the assay on Rattus norvegicus [5], the inhibition in vivo at 6 mg/kg worked out at 92%.
